In ChEMBL document CHEMBL1255300, “Pharmacodynamics of the antibacterial effect and emergence of resistance to tomopenem, formerly RO4908463/CS-023, in an in vitro pharmacokinetic model of Staphylococcus aureus infection” (Antimicrob Agents Chemother, 2008):

Columns and labels:
Format in all cases: functional
Staphylococcus aureus [1] = test: Antibacterial activity against methicillin-resistant Staphylococcus aureus 33815 infected in in vitro pharmacokinetic model assessed as reduction in viable count at 750 mg, iv every 8 hrs measured after 48 hrs using 10^6 CFU/ml inoculum
How it was run: (§1)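 Single-compartment dilutional in vitro PK model, 37°C, stirred, in 10% Mueller-Hinton broth. […] Inoculum 10^6 CFU/ml from a 24-h plate culture was added 45 min before dosing. Viable counts by spiral plating on nutrient agar with β-lactamase neutralization. Log change was taken from time 0; detection limit 10^2 CFU/ml; at least triplicate.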

Staphylococcus aureus [2] = test: T>MIC for 4-log drop in count in methicillin-resistant Staphylococcus aureus 33815 in in vitro pharmacokinetic model after 24 hrs using 10^6 CFU/ml inoculum
Staphylococcus aureus [3] = test: Antibacterial activity against methicillin-resistant Staphylococcus aureus 33815 infected in in vitro pharmacokinetic model assessed as reduction in viable count at 1500 mg, iv every 8 hrs measured after 36 hrs using 10^8 CFU/ml inoculum
How it was run: (§2)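 PK model at 37°C in 10% MHB. […] A 0.5 McFarland suspension (1 ml) was added and the model run overnight to reach 10^8 CFU/ml before dosing. Counts were spiral-plated on nutrient agar with β-lactamase. Change in log CFU/ml was measured from time 0; at least triplicate.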

Staphylococcus aureus [4] = test: AUBKC (0 to 24 hrs) in methicillin-resistant Staphylococcus aureus 33815 infected in in vitro pharmacokinetic model at 1500 mg, iv every 8 hrs using 10^8 CFU/ml inoculum
How it was run: (§3)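 Single-compartment dilutional in vitro PK model at 37°C in 10% Mueller-Hinton broth, stirred, flow 132 ml/h. […] Inoculum 10^6 CFU/ml added 45 min before dosing, or 10^8 CFU/ml run overnight. Viable counts with β-lactamase neutralisation. AUBKC by log-linear trapezoidal rule, at least triplicate.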

Staphylococcus aureus [5] = test: Antibacterial activity against methicillin-resistant Staphylococcus aureus 33829 in in vitro pharmacokinetic model assessed as viable count at 4 times of MIC
How it was run: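 Preexposure population analysis: time-zero model samples plated on nutrient agar without drug and with drug at multiples of the 10% broth MIC. Growth reported as log CFU/ml, detection limit 2 log10.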

Staphylococcus aureus [6] = test: Antibacterial activity against methicillin-resistant Staphylococcus aureus 33922 infected in in vitro pharmacokinetic model assessed as reduction in viable count at 750 mg, iv every 8 hrs measured after 24 hrs using 10^8 CFU/ml inoculum
Staphylococcus aureus [7] = test: AUBKC (0 to 24 hrs) in methicillin-resistant Staphylococcus aureus 33815 infected in in vitro pharmacokinetic model at 750 mg, iv every 8 hrs using 10^8 CFU/ml inoculum; how it was run: as §3
Staphylococcus aureus [8] = test: Antibacterial activity against methicillin-resistant Staphylococcus aureus 33829 infected in in vitro pharmacokinetic model assessed as time required to 99% killing at 1500 mg, iv every 8 hrs using 10^6 CFU/ml inoculum
How it was run: (§4)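 Single-compartment dilutional in vitro PK model, 10% Mueller-Hinton broth, 37°C, stirred, dilution 132 ml/h. […] Inoculum 10^6 CFU/ml (added 45 min pre-dose) or 10^8 CFU/ml (run overnight). Viable counts by spiral plating, beta-lactamase neutralization, detection limit 10^2 CFU/ml. At least triplicate.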

Staphylococcus aureus [9] = test: Antibacterial activity against methicillin-resistant Staphylococcus aureus 33827 infected in in vitro pharmacokinetic model assessed as reduction in viable count at 1500 mg, iv every 8 hrs measured after 12 hrs using 10^8 CFU/ml inoculum; how it was run: as §4
Staphylococcus aureus [10] = test: Antibacterial activity against methicillin-resistant Staphylococcus aureus 33815 infected in in vitro pharmacokinetic model assessed as reduction in viable count at 750 mg, iv every 8 hrs measured after 36 hrs using 10^8 CFU/ml inoculum; how it was run: as §2
Staphylococcus aureus [11] = test: Antibacterial activity against methicillin-resistant Staphylococcus aureus 33820 infected in in vitro pharmacokinetic model assessed as time required to 99% killing at 750 mg, iv every 8 hrs using 10^6 CFU/ml inoculum
Staphylococcus aureus [12] = test: T>MIC for 2-log drop in count in methicillin-resistant Staphylococcus aureus 33922 in in vitro pharmacokinetic model after 24 hrs using 10^8 CFU/ml inoculum
Staphylococcus aureus [13] = test: Antibacterial activity against methicillin-sensitive Staphylococcus aureus 5956 infected in in vitro pharmacokinetic model assessed as reduction in viable count at 750 mg, iv every 8 hrs measured after 48 hrs using 10^6 CFU/ml inoculum
Staphylococcus aureus [14] = test: AUBKC (0 to 24 hrs) in methicillin-resistant Staphylococcus aureus 33827 infected in in vitro pharmacokinetic model at 1500 mg, iv every 8 hrs using 10^8 CFU/ml inoculum; how it was run: as §3
Staphylococcus aureus [15] = test: Antibacterial activity against methicillin-resistant Staphylococcus aureus 33815 infected in in vitro pharmacokinetic model assessed as reduction in viable count at 750 mg, iv every 8 hrs measured after 12 hrs using 10^6 CFU/ml inoculum; how it was run: as §1
Staphylococcus aureus [16] = test: T>MIC for 2-log drop in count in methicillin-resistant Staphylococcus aureus 33820 in in vitro pharmacokinetic model after 24 hrs using 10^6 CFU/ml inoculum
Staphylococcus aureus [17] = test: Antibacterial activity against methicillin-resistant Staphylococcus aureus 33827 in in vitro pharmacokinetic model assessed as viable count at 4 times of MIC
How it was run: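 Population analysis before drug exposure (time 0). Model samples were plated on nutrient agar without drug and with tomopenem at 2×, 4× and 6× MIC (10% MHB MIC), and growth was recorded as log CFU/ml. Detection limit 2 log10.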

Staphylococcus aureus [18] = test: AUBKC (0 to 48 hrs) in methicillin-resistant Staphylococcus aureus 33827 infected in in vitro pharmacokinetic model at 750 mg, iv every 8 hrs using 10^6 CFU/ml inoculum; how it was run: as §3
Staphylococcus aureus [19] = test: T>MIC for 2-log drop in count in methicillin-resistant Staphylococcus aureus 33922 in in vitro pharmacokinetic model after 24 hrs using 10^6 CFU/ml inoculum
Staphylococcus aureus [20] = test: Antibacterial activity against methicillin-resistant Staphylococcus aureus 33820 infected in in vitro pharmacokinetic model assessed as reduction in viable count at 750 mg, iv every 8 hrs measured after 48 hrs using 10^6 CFU/ml inoculum; how it was run: as §1
Staphylococcus aureus [21] = test: AUBKC (0 to 24 hrs) in methicillin-resistant Staphylococcus aureus 33922 infected in in vitro pharmacokinetic model at 1500 mg, iv every 8 hrs using 10^6 CFU/ml inoculum; how it was run: as §3
Staphylococcus aureus [22] = test: AUBKC (0 to 24 hrs) in methicillin-resistant Staphylococcus aureus 33827 infected in in vitro pharmacokinetic model at 1500 mg, iv every 8 hrs using 10^6 CFU/ml inoculum; how it was run: as §3
Staphylococcus aureus [23] = test: Antibacterial activity against methicillin-resistant Staphylococcus aureus 33921 infected in in vitro pharmacokinetic model assessed as reduction in viable count at 1500 mg, iv every 8 hrs measured after 48 hrs using 10^6 CFU/ml inoculum; how it was run: as §4
Staphylococcus aureus [24] = test: AUBKC (0 to 24 hrs) in methicillin-sensitive Staphylococcus aureus 5956 infected in in vitro pharmacokinetic model at 750 mg, iv every 8 hrs using 10^6 CFU/ml inoculum
Staphylococcus aureus [25] = test: Antibacterial activity against methicillin-resistant Staphylococcus aureus 33827 infected in in vitro pharmacokinetic model assessed as time required to 99.9% killing at 1500 mg, iv every 8 hrs using 10^8 CFU/ml inoculum; how it was run: as §4

C[C@@H](O)[C@H]1C(=O)N2C(C(=O)O)=C(S[C@H]3C[C@@H](C(=O)N4CC[C@H](NC(=O)CNC(=N)N)C4)N(C)C3)[C@H](C)[C@H]12 [TOMOPENEM]
log10CFU/ml (Staphylococcus aureus [1]): 4.2
fT>MIC (Staphylococcus aureus [2]): 29.6%
log10CFU/ml (Staphylococcus aureus [3]): 3.9
AUBC (Staphylococcus aureus [4]): 103.5 log10CFU/ml.hr
log10CFU/ml (Staphylococcus aureus [5]): 5.4
log10CFU/ml (Staphylococcus aureus [6]): 5
AUBC (Staphylococcus aureus [7]): 100 log10CFU/ml.hr
Time (Staphylococcus aureus [8]): 7 h
log10CFU/ml (Staphylococcus aureus [9]): 3.4
log10CFU/ml (Staphylococcus aureus [10]): 5.5
Time (Staphylococcus aureus [11]): 7 h
fT>MIC (Staphylococcus aureus [12]): 4.7%
log10CFU/ml (Staphylococcus aureus [13]): 4.5
AUBC (Staphylococcus aureus [14]): 84.4 log10CFU/ml.hr
log10CFU/ml (Staphylococcus aureus [15]): 4.2
fT>MIC (Staphylococcus aureus [16]): 14.5%
log10CFU/ml (Staphylococcus aureus [17]): <2
AUBC (Staphylococcus aureus [18]): 44.9 log10CFU/ml.hr
fT>MIC (Staphylococcus aureus [19]): 5.4%
log10CFU/ml (Staphylococcus aureus [20]): 4.2
AUBC (Staphylococcus aureus [21]): 16.9 log10CFU/ml.hr
AUBC (Staphylococcus aureus [22]): 28.1 log10CFU/ml.hr
log10CFU/ml (Staphylococcus aureus [23]): 3.7
AUBC (Staphylococcus aureus [24]): 27.6 log10CFU/ml.hr
Time (Staphylococcus aureus [25]): 12 h
